Experimental data collected from several papers.
Protocols differ between the studies behind these lines.
Target: Serine/threonine-protein kinase LATS2 (LATS2, Homo sapiens, UniProt Q9NRM7)
One construct used (Q9NRM7 1-1088): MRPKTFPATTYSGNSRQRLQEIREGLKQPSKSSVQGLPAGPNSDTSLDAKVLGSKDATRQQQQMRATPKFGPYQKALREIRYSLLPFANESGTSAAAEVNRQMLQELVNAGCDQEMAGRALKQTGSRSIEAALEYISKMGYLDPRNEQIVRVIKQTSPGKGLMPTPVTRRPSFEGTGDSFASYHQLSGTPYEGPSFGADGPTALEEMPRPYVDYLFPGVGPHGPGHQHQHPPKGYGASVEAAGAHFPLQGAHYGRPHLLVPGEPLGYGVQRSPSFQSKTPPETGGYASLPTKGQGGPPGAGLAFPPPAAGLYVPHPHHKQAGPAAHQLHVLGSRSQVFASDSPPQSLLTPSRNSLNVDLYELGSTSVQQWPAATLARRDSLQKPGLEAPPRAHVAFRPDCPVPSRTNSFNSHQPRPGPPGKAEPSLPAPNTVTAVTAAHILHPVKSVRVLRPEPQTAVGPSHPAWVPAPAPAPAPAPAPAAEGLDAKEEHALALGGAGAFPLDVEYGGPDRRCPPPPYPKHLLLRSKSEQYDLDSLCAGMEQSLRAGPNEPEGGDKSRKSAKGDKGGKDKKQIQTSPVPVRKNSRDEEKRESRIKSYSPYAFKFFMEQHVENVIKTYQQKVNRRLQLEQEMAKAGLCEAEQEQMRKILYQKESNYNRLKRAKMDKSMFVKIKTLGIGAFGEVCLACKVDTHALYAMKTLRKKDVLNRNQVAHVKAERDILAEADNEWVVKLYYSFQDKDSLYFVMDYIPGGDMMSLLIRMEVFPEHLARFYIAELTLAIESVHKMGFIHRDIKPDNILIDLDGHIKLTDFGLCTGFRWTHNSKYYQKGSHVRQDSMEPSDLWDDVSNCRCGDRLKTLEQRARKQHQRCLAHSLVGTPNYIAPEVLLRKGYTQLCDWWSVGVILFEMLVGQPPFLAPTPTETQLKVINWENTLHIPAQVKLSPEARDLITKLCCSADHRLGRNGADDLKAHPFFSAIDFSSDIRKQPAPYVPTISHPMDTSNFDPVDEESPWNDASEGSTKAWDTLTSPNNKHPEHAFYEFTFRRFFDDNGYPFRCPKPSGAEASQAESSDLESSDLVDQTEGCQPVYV

| Compound | effect on | method | concentration | remaining binding [%] |
| --- | --- | --- | --- | --- |
| Cc1nc(C2CCN(C(=O)c3ccc(OC(F)(F)F)cc3N)CC2)c2ncc(N3CCN(C)CC3)cc2n1 | cell-free assay | competition with immobilised ligand | 1 µM | 100 |
| Cc1cnc(Nc2ccc(C(=O)N3CCC(N4CCCC4)CC3)cc2)nc1-c1cc2ccccc2s1 | binding | competition with immobilised ligand | 1 µM | 44 |
| c1cncc(-c2cccc(Nc3nccc(NC4CCCCC4)n3)c2)c1 | binding | competition with immobilised ligand | 10 µM | 12 |
| CCCCN(CCCC)C(=O)CN1C[C@@H](c2cc(OC)c3c(c2)OCO3)[C@H](C(=O)O)[C@H]1CC(C)(C)CCC | cell-free assay | competition with immobilised ligand | 1 µM | 100 |
| C[C@@H]1CCN(c2nccc(-c3cnn4ncccc34)n2)C1 | binding | – | 1 µM | 93 |
| Cc1nccc(COC(=O)N2C[C@@H]3[C@@H](CNC(=O)c4ccc5[nH]nnc5c4)[C@@H]3C2)n1 | cell-free assay | competition with immobilised ligand | 1 µM | 97 |
| CNC(=O)[C@@H]1CC[C@@H](n2c(-c3ccc4cnccc4c3)nc3ccc(C(=O)NCc4cccc(C(N)=O)c4)cc32)C1 | binding | competition with immobilised ligand | 1 µM | 100 |
| NS(=O)(=O)c1cc(NC(=O)Cc2ccccc2)ccc1Oc1cccc(Cl)c1 | cell-free assay | competition with immobilised ligand | 1 µM | 94 |
| CN(C)c1ncc(F)c(-c2cnn3ncccc23)n1 | binding | – | 1 µM | 72 |
| O=C(NCCCN1CCOCC1)c1ccc(Nc2nccc(-c3cc4ccccc4s3)n2)cc1 | binding | competition with immobilised ligand | 1 µM | 100 |
| O=C(Nc1c[nH]nc1C(=O)NC1CCNCC1)c1cc(F)cc(F)c1 | binding | competition with immobilised ligand | 1 µM | 94 |
| CS(=O)(=O)NCC[C@H](NC(=O)c1cncc2c1cnn2-c1ccc(F)cc1)c1ccnc(S(C)(=O)=O)c1 | cell-free assay | competition with immobilised ligand | 1 µM | 97 |
| CN(CCCC(F)(F)F)c1nccc(-c2cnn3ncccc23)n1 | binding | – | 1 µM | 100 |
| Nc1ncc2c(n1)-c1c([nH]c3ccc(C#CC4CC4)cc13)CCCC2 | binding | competition with immobilised ligand | 1 µM | 91 |
| c1cnn2ncc(-c3ccnc(N4CCC45COC5)n3)c2c1 | binding | – | 1 µM | 88 |
| C[C@@]1(Cc2ccc(C#N)cc2)C(=O)N(c2cc(Cl)cc(Cl)c2)c2ncc(C(=O)NC3(c4nc(C5CCC5)no4)CC3)n21 | cell-free assay | competition with immobilised ligand | 1 µM | 92 |
| CC1CCCN1c1nccc(-c2cnn3ncccc23)n1 (centres unmarked) | binding | – | 1 µM | 100 |
| CCN1CCN(Cc2ccc(C(=O)Nc3ccc(C)c(Oc4ccc5c(c4)CC(=O)N5)c3)cc2C(F)(F)F)CC1 | binding | competition with immobilised ligand | 1 µM | 100 |
| CN(c1nccc(-c2cnn3ncccc23)n1)C1CC1 | binding | – | 1 µM | 100 |
| O=C(c1ccc(Nc2ncc(Cl)c(-c3cc4ccccc4s3)n2)cc1)N1CCC(N2CCCC2)CC1 | binding | competition with immobilised ligand | 1 µM | 15 |
